# The source made the active and inactive calls. The rule behind the calls is not given here.
# Columns and labels:
# [1] = biological target: T1, Histone acetyltransferase p300 (Homo sapiens, UniProt Q09472); assay: (§1) Inhibition of recombinant human GST-tagged p300 HAT domain (1195 to 1673 residues) expressed in Escherichia coli BL21 codon plus cells at 10 uM using Histone H3 peptide (1 to 21) and [3H]acetyl-CoA as substrate preincubated with enzyme for 10 mins followed by substrate addition and measured after 30 mins by scintillation counting method relative to control
# [2] = biological target: T1, Histone acetyltransferase p300; assay: as §1, with “cells” for “cells at 10 uM”, “method” for “method relative to control”
# Outline: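 The compound (100 nM to 10 µM) was preincubated with p300-HAT (10 nM) for 10 min at 25 °C in 50 mM phosphate buffer pH 7.0 with 0.01% Brij-35. Incorporation of [3H]acetyl from Ac-CoA into histone H3 (1-21) peptide was captured on filter paper, washed with 50 mM NaHCO3 and counted by scintillation. IC50 came from a sigmoidal dose-response fit, mean of at least three experiments.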
# [3] = biological target: Lysine-specific histone demethylase 1A (Homo sapiens) (UniProt O60341); assay: Inhibition of LSD1 (unknown origin) at 50 uM
# MCF7 [4] = assay: Antiproliferative activity against human MCF7 cells assessed as reduction in cell viability incubated for 6 days by Celigo-insitu cell cytometer analysis; conditions: MCF7, 144 h
# MCF7 [5] = assay: Antiproliferative activity against human tamoxifen-resistant MCF7 cells assessed as reduction in cell viability incubated for 6 days by Celigo-insitu cell cytometer analysis; conditions: MCF7, 144 h
# PANC-1 = assay: Antiproliferative activity against human PANC1 cells assessed as reduction in cell viability incubated for 5 days by MTT assay; conditions: PANC-1, 120 h
# [6] = Antiproliferative activity against human MDAPanc28 cells assessed as reduction in cell viability incubated for 5 days by MTT assay; conditions: MDA-Panc-28, 120 h
# Kasumi 1 = assay: Antiproliferative activity against human Kasumi-1 cells assessed as reduction in cell viability incubated for 5 days by XTT assay; conditions: Kasumi 1, 120 h
# [7] = biological target: T1, Histone acetyltransferase p300; assay: Inhibition of His6-tagged p300 HAT domain (unknown origin) assessed as disruption of p300 and Histone H4 (1-21) peptide interaction incubated for 1 hr by Alpha assay
# Outline: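 Varying compound concentrations were added in PBS with 0.5% BSA for 1 h. Signal was read with excitation at 680 nm and emission at 570 nm. A biotinylated His6 peptide served as an interference counter-control. IC50 came from a sigmoidal fit.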
# [8] = biological target: T2, CREB-binding protein/Histone acetyltransferase p300 (Homo sapiens) (UniProt Q09472+Q92793); assay: Inhibition of p300/CBP HAT domain in human Kasumi-1 cells assessed as reduction in H3K9 acetylation at 5 to 10 uM incubated for 12 hrs by Western blot analysis; format: cell-based
# Outline: (§2)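 Kasumi-1 cells (10^6 per well) were treated with compound at 0, 5 and 10 µM for 12 h. Total histones were extracted, and 2 µg was run on SDS-PAGE and blotted to PVDF. Blots were probed for H3K9Ac, H3K18Ac, H3K27Ac and total H3, then with an anti-rabbit IgG secondary.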
# [9] = biological target: T2, CREB-binding protein/Histone acetyltransferase p300 (Homo sapiens); assay: Inhibition of p300/CBP HAT domain in human Kasumi-1 cells assessed as reduction in H3K18 acetylation at 5 to 10 uM incubated for 12 hrs by Western blot analysis; format: cell-based; outline: as §2
# [10] = biological target: T2, CREB-binding protein/Histone acetyltransferase p300 (Homo sapiens); assay: Inhibition of p300/CBP HAT domain in human Kasumi-1 cells assessed as reduction in H3K27 acetylation at 5 to 10 uM incubated for 12 hrs by Western blot analysis; format: cell-based; outline: as §2
# CREB-binding protein = CREB-binding protein (Homo sapiens, UniProt Q92793); assay: as §1, with “CBP” for “p300”, “domain” for “domain (1195 to 1673 residues)”, “cells” for “cells at 10 uM”, “method” for “method relative to control”
# Outline: (§3)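 CBP, PCAF and Myst3 HAT proteins were prepared like GST-p300-HAT: expressed in E. coli BL21-CodonPlus, purified on glutathione resin, then by gel filtration. Inhibition was measured in the same radiometric filter assay with [3H]Ac-CoA and histone H3 (1-21) peptide, read by scintillation counting.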
# [11] = biological target: Histone acetyltransferase KAT2B (Homo sapiens, UniProt Q92831); assay: Inhibition of recombinant human GST-tagged PCAF expressed in Escherichia coli BL21 codon plus cells using Histone H3 peptide (1 to 21) and [3H]acetyl-CoA as substrate preincubated with enzyme for 10 mins followed by substrate addition and measured after 30 mins by scintillation counting method; outline: as §3
# [12] = biological target: Histone acetyltransferase KAT6A (Homo sapiens, UniProt Q92794); assay: Inhibition of recombinant human GST-tagged Myst3 expressed in Escherichia coli BL21 codon plus cells using Histone H3 peptide (1 to 21) and [3H]acetyl-CoA as substrate preincubated with enzyme for 10 mins followed by substrate addition and measured after 30 mins by scintillation counting method; outline: as §3
# [13] = Inhibition of p300 HAT domain (1287-1652 residues) (unknown origin) harboring regulatory auto-acetylation loop deletion mutant and M1652G mutant using H4-15 peptide as substrate preincubated with enzyme and substrate for 10 mins followed by addition of [12C]acetylCoA and [14C]acetylCoA for 10 mins by phosphor-imaging analysis; parameters: species or system Homo sapiens
# T2 sequence (Q09472 whole entry, looked up, the tested form may be a part): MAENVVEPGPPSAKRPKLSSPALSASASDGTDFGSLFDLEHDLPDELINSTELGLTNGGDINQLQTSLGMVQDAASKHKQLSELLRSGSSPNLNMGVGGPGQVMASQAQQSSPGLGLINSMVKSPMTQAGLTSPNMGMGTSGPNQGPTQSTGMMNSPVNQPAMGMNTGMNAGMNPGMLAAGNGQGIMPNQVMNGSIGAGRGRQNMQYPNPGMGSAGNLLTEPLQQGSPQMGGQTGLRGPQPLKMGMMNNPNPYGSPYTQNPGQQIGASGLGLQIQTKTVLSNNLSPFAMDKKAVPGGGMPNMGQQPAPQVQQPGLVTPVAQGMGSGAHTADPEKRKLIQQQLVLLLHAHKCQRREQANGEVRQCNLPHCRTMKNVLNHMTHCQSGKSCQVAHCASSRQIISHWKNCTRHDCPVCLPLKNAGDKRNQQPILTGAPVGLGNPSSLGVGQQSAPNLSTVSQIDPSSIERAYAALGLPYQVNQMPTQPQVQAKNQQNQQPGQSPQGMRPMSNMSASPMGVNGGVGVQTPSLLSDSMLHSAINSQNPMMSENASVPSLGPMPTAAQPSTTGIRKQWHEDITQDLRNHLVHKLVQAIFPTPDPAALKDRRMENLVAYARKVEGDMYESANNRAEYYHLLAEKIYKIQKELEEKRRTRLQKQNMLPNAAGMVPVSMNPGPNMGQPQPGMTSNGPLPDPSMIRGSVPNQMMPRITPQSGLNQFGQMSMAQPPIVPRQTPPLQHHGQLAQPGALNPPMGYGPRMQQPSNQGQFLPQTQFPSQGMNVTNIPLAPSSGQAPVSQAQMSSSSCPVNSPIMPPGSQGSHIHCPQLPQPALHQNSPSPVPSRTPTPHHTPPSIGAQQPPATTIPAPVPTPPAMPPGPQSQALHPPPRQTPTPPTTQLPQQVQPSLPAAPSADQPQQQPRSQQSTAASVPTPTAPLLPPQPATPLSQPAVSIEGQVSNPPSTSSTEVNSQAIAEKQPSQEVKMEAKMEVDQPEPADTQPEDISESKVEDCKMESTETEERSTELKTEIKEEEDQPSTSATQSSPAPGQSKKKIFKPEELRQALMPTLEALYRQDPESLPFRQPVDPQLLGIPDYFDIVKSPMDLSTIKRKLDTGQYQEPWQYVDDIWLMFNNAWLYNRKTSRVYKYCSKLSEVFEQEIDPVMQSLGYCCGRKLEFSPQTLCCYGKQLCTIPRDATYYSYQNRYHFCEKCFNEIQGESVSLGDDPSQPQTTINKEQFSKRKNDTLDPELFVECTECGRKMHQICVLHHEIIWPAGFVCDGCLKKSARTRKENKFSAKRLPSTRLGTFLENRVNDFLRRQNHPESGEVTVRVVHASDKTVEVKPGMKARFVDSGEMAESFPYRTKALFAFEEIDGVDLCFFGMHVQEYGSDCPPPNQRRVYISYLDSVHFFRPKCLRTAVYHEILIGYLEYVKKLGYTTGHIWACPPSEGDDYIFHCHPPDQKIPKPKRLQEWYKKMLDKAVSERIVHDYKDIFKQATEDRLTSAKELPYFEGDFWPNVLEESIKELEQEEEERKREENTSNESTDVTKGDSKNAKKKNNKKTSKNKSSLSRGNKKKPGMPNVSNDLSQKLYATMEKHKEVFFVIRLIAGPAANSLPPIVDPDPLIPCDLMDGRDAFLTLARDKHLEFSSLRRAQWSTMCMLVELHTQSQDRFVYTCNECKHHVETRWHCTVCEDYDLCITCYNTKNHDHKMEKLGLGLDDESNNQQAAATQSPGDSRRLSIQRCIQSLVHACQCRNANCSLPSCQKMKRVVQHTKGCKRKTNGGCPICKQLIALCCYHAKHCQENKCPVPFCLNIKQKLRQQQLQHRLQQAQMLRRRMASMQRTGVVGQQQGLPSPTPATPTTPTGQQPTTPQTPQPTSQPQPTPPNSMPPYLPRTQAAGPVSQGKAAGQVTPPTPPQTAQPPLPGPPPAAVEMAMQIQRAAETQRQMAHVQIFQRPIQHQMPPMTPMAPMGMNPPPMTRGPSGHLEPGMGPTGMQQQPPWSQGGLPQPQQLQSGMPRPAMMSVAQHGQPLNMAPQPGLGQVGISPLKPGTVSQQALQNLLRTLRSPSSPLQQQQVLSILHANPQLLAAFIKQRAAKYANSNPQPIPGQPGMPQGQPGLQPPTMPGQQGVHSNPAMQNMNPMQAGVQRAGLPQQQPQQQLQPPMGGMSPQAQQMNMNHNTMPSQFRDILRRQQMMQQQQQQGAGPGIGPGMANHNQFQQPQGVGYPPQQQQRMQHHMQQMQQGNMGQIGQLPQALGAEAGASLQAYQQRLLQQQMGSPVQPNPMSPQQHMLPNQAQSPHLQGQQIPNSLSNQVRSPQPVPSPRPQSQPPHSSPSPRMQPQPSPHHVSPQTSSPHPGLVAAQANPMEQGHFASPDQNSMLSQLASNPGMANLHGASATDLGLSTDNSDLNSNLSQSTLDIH
# T2 sequence (Q92793 whole entry, looked up, the tested form may be a part): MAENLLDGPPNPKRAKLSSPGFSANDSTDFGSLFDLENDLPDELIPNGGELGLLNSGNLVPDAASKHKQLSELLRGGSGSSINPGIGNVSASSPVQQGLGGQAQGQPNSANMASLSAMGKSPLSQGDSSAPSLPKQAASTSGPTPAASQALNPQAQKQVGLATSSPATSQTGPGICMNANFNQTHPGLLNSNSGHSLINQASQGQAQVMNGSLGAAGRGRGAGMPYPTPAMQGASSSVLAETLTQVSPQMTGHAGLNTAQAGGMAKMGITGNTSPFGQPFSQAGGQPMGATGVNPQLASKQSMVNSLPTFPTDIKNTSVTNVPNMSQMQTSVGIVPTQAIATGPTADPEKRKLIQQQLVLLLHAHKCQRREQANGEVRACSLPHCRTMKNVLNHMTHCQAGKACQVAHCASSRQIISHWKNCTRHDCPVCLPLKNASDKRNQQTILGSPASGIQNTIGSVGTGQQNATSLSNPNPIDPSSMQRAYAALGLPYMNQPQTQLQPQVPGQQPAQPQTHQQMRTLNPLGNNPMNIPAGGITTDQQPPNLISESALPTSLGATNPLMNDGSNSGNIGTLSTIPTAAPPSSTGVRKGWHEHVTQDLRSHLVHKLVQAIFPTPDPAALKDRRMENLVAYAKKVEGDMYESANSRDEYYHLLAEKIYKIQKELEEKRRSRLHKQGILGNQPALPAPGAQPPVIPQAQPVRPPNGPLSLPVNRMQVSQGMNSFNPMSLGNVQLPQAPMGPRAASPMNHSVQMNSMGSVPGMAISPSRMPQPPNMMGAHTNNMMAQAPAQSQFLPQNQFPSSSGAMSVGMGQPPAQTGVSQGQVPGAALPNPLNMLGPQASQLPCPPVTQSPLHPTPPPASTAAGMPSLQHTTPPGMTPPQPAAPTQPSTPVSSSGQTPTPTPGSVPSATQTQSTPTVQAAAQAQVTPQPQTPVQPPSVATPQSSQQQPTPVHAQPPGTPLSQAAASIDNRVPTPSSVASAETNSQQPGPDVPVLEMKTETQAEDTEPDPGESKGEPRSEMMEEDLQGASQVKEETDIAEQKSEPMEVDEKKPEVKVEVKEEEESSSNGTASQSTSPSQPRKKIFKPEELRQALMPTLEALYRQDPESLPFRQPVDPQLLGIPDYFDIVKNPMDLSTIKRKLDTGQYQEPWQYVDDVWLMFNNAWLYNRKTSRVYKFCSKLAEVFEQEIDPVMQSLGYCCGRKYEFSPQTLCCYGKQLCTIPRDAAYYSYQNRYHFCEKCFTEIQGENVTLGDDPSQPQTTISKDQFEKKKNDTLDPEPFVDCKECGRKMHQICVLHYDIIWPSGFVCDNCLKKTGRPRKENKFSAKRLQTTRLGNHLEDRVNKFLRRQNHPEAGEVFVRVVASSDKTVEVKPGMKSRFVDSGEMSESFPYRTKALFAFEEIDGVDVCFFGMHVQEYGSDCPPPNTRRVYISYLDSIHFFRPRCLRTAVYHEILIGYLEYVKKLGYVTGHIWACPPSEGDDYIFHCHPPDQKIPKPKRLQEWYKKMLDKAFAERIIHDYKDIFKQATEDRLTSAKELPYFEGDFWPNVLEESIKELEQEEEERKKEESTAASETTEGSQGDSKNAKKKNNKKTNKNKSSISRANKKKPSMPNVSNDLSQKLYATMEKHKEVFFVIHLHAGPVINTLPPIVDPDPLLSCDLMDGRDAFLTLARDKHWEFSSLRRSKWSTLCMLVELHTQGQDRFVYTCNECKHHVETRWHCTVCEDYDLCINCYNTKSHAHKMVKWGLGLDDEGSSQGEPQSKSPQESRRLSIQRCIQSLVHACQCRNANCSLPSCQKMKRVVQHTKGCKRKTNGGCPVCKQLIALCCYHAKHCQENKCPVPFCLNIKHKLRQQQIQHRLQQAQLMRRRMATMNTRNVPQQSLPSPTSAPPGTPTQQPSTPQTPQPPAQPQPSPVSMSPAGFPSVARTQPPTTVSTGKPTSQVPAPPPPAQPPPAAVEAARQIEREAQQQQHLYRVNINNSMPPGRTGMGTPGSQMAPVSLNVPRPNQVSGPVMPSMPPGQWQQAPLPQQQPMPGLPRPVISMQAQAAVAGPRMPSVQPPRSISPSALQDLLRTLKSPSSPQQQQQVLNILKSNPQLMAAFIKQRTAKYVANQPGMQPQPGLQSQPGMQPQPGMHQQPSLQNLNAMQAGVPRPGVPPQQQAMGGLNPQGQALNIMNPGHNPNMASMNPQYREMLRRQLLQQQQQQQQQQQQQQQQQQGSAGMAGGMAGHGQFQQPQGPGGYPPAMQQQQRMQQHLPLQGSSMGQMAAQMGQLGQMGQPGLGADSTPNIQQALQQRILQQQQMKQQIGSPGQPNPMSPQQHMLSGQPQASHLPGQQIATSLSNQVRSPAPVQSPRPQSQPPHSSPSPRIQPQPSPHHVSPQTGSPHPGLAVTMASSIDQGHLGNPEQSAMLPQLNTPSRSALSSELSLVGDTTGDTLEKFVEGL
# T1 sequence (Q09472 whole entry, the tested form may be a part): as the sequence (Q09472 whole entry, looked up, the tested form may be a part) above
# Sequence of CREB-binding protein (Q92793 whole entry, the tested form may be a part): as the sequence (Q92793 whole entry, looked up, the tested form may be a part) above
SMILES,inhibition [1] [%],IC50 [2] [µM],also measured
c1cc(-c2cc(CNCC3CCNCC3)sc2-c2ccoc2)co1,23,> 10,
OCc1ccc(-c2cc(CNCC3CCNCC3)sc2-c2ccc(CO)cc2)cc1,22,> 10,
CC(C)(C)c1ccc(-c2csc(CNCC3CCNCC3)n2)cc1,10,,
COc1ccc(-c2ccc(-c3cc(C(=O)NCC4CCNCC4)sc3-c3ccc(-c4ccc(OC)cc4)cc3)cc2)cc1,,2.8,
CC(C)(C)c1ccc(-c2cc(C(=O)NCC3CCNCC3)sc2-c2ccc(C(C)(C)C)cc2)cc1,,8.6,inhibition [3]: inactive
CCCCc1ccc(-c2cc(CNCC3CCNCC3)sc2-c2ccc(CCCC)cc2)cc1,10,> 10,
CC(C)(C)c1ccc(-c2nc(CNCC3CCNCC3)sc2-c2ccc(C(C)(C)C)cc2)cc1,,8.6,
CC(C)(C)c1ccc(-c2sc(C(=O)NCC3CCNCC3)cc2-c2cccnc2)cc1,31,> 10,
CC(C)(C)c1ccc(-c2cc(CNC3CCNCC3)sc2-c2ccc(C(C)(C)C)cc2)cc1,,5,
COc1ccc(-c2cc(CNCC3CCNCC3)sc2-c2ccc(OC)c(OC)c2)cc1OC,0,> 10,EC50 (MCF7 [4]): > 30 µM; EC50 (MCF7 [5]): > 30 µM; EC50 (PANC-1): > 30 µM; EC50 [6]: > 30 µM; EC50 (Kasumi 1): 18.7 µM
CC(C)(C)c1ccc(-c2csc(C(=O)NCC3CCNCC3)n2)cc1,18,,
c1cc(-c2ccc(-c3cc(CNCC4CCNCC4)sc3-c3ccc(-c4ccoc4)cc3)cc2)co1,,1.7,
CC(C)(C)c1ccc(-c2sc(CNCC3CCNCC3)cc2-c2ccc(CN)cc2)cc1,35,> 10,
CC(C)(C)c1ccc(-c2sc(C(=O)NCC3CCNCC3)cc2-c2ccc(CN)cc2)cc1,,10,
CC(C)(C)c1ccc(-c2cc(CN3CCOCC3)sc2-c2ccc(C(C)(C)C)cc2)cc1,20,> 10,
CC(C)(C)c1ccc(-c2cc(CNCCCN)sc2-c2ccc(C(C)(C)C)cc2)cc1,,3,
c1ccc(-c2cccc(-c3cc(CNCC4CCNCC4)sc3-c3cccc(-c4ccccc4)c3)c2)cc1,18,> 10,
CC(C)(C)c1ccc(-c2sc(C(=O)NCC3CCNCC3)cc2-c2ccoc2)cc1,36,> 10,

SMILES,inhibition [1] [%],IC50 [2] [µM],also measured
COc1ccc(-c2ccc(-c3cc(CNCC4CCNCC4)sc3-c3ccc(-c4ccc(OC)cc4)cc3)cc2)cc1,,7.4,
CC(C)(C)c1ccc(-c2cc(CNCCC3CCNCC3)sc2-c2ccc(C(C)(C)C)cc2)cc1,,2.2,
CC(C)(C)c1ccc(-c2sc(C(=O)NCC3CCNCC3)cc2-c2ccc(-c3ccoc3)cc2)cc1,,7.4,
c1cc(-c2ccc(-c3ncc(CNCC4CCNCC4)nc3-c3ccc(-c4ccoc4)cc3)cc2)co1,25,,
CC(C)(C)c1ccc(-c2cc(CNCC3CCNCC3)sc2-c2ccc(CN)cc2)cc1,,2,
CC(C)(C)c1ccc(-c2sc(CNCC3CCNCC3)cc2-c2ccc(-c3ccoc3)cc2)cc1,,5.8,
NCc1ccc(-c2cc(CNCC3CCNCC3)sc2-c2ccc(CN)cc2)cc1,0,> 10,inhibition [7]: inactive; EC50 (MCF7 [4]): > 30 µM; EC50 (MCF7 [5]): > 30 µM; EC50 (PANC-1): > 30 µM; EC50 [6]: > 30 µM; EC50 (Kasumi 1): > 30 µM; inhibition [8]: inactive; inhibition [9]: inactive; inhibition [10]: inactive
c1cc(-c2ccc(-c3cc(CNCC4CCNCC4)sc3-c3ccc(CN4CCCCC4)cc3)cc2)co1,,4.6,
CC(C)(C)c1ccc(-c2cc(CN3CCNCC3)sc2-c2ccc(C(C)(C)C)cc2)cc1,5,> 10,
O=C(NCC1CCNCC1)c1cc(-c2ccc(CN3CCCCC3)cc2)c(-c2ccc(-c3ccoc3)cc2)s1,,1.6,
CC(C)(C)c1ccc(-c2nc(C(=O)NCC3CCNCC3)sc2-c2ccc(C(C)(C)C)cc2)cc1,,2.4,
CC(C)(C)c1ccc(-c2sc(CNCC3CCNCC3)c(Br)c2-c2ccc(C(C)(C)C)cc2)cc1,,1.8,
CC(C)(C)c1ccc(-c2cc(CNCC3CCNCC3)sc2-c2ccc(C(C)(C)C)cc2)cc1,,,IC50 (CREB-binding protein): 1.2 µM; IC50 [11]: > 50 µM; IC50 [12]: > 50 µM; inhibition [3]: inactive; EC50 (MCF7 [4]): 2.8 µM; EC50 (MCF7 [5]): 3.4 µM; EC50 (PANC-1): 1 µM; EC50 [6]: 2.8 µM; EC50 (Kasumi 1): 2.6 µM
CC1=NN(c2ccc(C(=O)O)cc2)C(=O)/C1=C\c1ccc(-c2cc(C)c(C)cc2[N+](=O)[O-])o1,,,IC50 [13]: 1.6 µM
CC(C)(C)c1ccc(-c2sc(C(=O)NCC3CCNCC3)cc2-c2ccc(CN3CCNCC3)cc2)cc1,12,> 10,
CC(C)(C)c1ccc(-c2cc(COCC3CCNCC3)sc2-c2ccc(C(C)(C)C)cc2)cc1,0,> 10,
O=C(NCC1CCNCC1)c1cc(-c2ccc(-c3ccoc3)cc2)c(-c2ccc(-c3ccoc3)cc2)s1,,1.6,
CC(C)(C)c1ccc(-c2cc(CNCCCCCCN)sc2-c2ccc(C(C)(C)C)cc2)cc1,,1.4,
